Calls of active or inactive are those of the source. The calls are words filed in the database; no cut-off is given here.
Columns and labels:
Colon [1] = assay: Anti-colitis activity against DSS-induced ulcerative colitis mouse model assessed as decrease in IL-1beta level in colon tissue at 0.2 to 0.6 mg/kg, ip treated every 72 hrs for 9 days by ELISA; assay type: functional, organism-based; conditions: dose 0.2-0.6 mg/kg, time 9.0 day
Procedure, shortened: (§1)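 Colitis induced with 2.5% DSS in drinking water on days 1–7, plain water days 8–9. Compound given i.p. at 0.2 and 0.6 mg kg−1 in 50% PEG300 on days 2, 5 and 8. Mice killed on day 9; colon tissue cytokines measured by ELISA. Mean ± s.e.m.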

[2] = target: NACHT, LRR and PYD domains-containing protein 3 (Mus musculus) (UniProt Q8R4B8); assay: Inhibition of NLRP3 inflammasome activation in mouse BMDM cells assessed as reduction in LPS-stimulated IL-1beta level at 50 to 200 nM pretreated for 1 hr followed by imiquimod treatment for 2 hrs by ELISA; assay type: cell-based; conditions: dose 50-200 nM, time 3.0 hrs
Procedure, shortened: (§2)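 Bone-marrow macrophages in RPMI 1640/10% FBS/M-CSF. LPS priming at 0.5 μg mL−1 for 3 h, compound 1 h. NLRP3 then triggered by nigericin 10 μM for 0.5 h or imiquimod 900 μM for 2 h. Supernatant IL-1β by ELISA.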

Colon [3] = assay: Downregulation of IL-6 level in colon tissue of DSS-induced ulcerative colitis mouse model at 0.2 to 0.6 mg/kg, ip treated every 72 hrs for 9 days by ELISA; assay type: functional, organism-based; conditions: dose 0.2-0.6 mg/kg, time 9.0 day; procedure, shortened: as §1
J774.A1 = assay: Inhibition of intracellular ROS generation in mouse J774.A1 cells at 0.125 to 0.5 uM pretreated for 1 hr followed by nigericin treatment for 1 hr by DCFH-DA staining based fluorescence microscopy; assay type: functional, cell-based; conditions: dose 0.125-0.5 µM, time 2.0 hrs
Procedure, shortened: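 J774A.1 cells processed through NLRP3 activation protocol (LPS 1 μg mL−1 5 h, compound, nigericin 10 μM 1 h). Loaded with DCFH-DA 20 μM at 37 °C for 30 min and washed twice with D-PBS. Fluorescence read at Ex/Em 492/520.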

[4] = target: NACHT, LRR and PYD domains-containing protein 3 (Mus musculus, UniProt Q8R4B8); assay: Inhibition of NLRP3 inflammasome activation in mouse J774.A1 cells assessed as reduction in LPS-stimulated IL-1beta level pretreated for 1 hr followed by nigericin treatment for 1 hr by ELISA; assay type: cell-based
Procedure, shortened: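 J774A.1 cells (DMEM, 10% FBS) primed with LPS 1 μg mL−1 for 5 h, compound 1 h, then nigericin 10 μM for 1 h. Supernatant IL-1β by ELISA; IC50 from three separate determinations.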

[5] = target: NACHT, LRR and PYD domains-containing protein 3 (Mus musculus) (UniProt Q8R4B8); assay: Inhibition of NLRP3 inflammasome activation in mouse BMDM cells assessed as reduction in LPS-stimulated IL-1beta level at 50 to 200 nM pretreated for 1 hr followed by nigericin treatment for 30 mins by ELISA; assay type: cell-based; conditions: dose 50-200 nM, time 1.5 hrs; procedure, shortened: as §2
Intestine [6] = assay: Anti-colitis activity against DSS-induced ulcerative colitis mouse model assessed as decrease in STAT-3 level in intestinal tissue at 0.2 to 0.6 mg/kg, ip treated every 72 hrs for 9 days by Western blot analysis; assay type: functional, organism-based; conditions: dose 0.2-0.6 mg/kg, time 9.0 day
Procedure, shortened: (§3)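 DSS model (2.5% in drinking water days 1–7, water days 8–9). Dosing was i.p. at 0.2 and 0.6 mg kg−1 in 50% PEG300 on days 2, 5, 8. Intestinal tissue taken at sacrifice on day 9. Lysed in RIPA with protease inhibitor and BCA-quantified, then run on SDS-PAGE/PVDF and probed for STAT1, STAT3, STAT5 and caspase-1. ECL detection.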

[7] = target: NACHT, LRR and PYD domains-containing protein 3 (Mus musculus) (UniProt Q8R4B8); assay: Inhibition of NLRP3 inflammasome activation in mouse BMDM cells assessed as reduction in LPS-stimulated ASC specks formation at 50 to 200 nM pretreated for 1 hr followed by nigericin treatment for 30 mins by immunofluorescence analysis; assay type: cell-based; conditions: dose 50-200 nM, time 1.5 hrs
Procedure, shortened: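 BMDMs primed with LPS 1.5 μg mL−1 for 3 h at 37 °C, compound for 1 h, nigericin 10 μM for 30 min. Fixed in 4% paraformaldehyde and permeabilized with 1% Triton X-100. Blocked in 1% BSA, primary antibody overnight at 4 °C, rhodamine secondary plus DAPI. ASC specks counted by fluorescence microscopy.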

Colon [8] = assay: Downregulation of TNF-alpha level in colon tissue of DSS-induced ulcerative colitis mouse model at 0.2 to 0.6 mg/kg, ip treated every 72 hrs for 9 days by ELISA; assay type: functional, organism-based; conditions: dose 0.2-0.6 mg/kg, time 9.0 day; procedure, shortened: as §1
Colon [9] = assay: Anti-colitis activity against DSS-induced ulcerative colitis mouse model assessed as increase in crypt architecture in colon tissue at 0.2 to 0.6 mg/kg, ip treated every 72 hrs for 9 days by H and E staining based analysis; assay type: functional, organism-based; conditions: dose 0.2-0.6 mg/kg, time 9.0 day
Procedure, shortened: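 Colons were taken on day 9 from 2.5% DSS-fed mice (DSS days 1–7). Dosing was i.p. 0.2 or 0.6 mg kg−1 in 50% PEG300 on days 2, 5, 8. H&E-stained sections imaged at ×20 and scored for inflammatory infiltration, goblet cell depletion and crypt loss.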

[10] = target: Nlrp3/Pycard (Mus musculus) (UniProt Q8R4B8+Q9EPB4); assay: Inhibition of NLRP3-ASC interaction in LPS-treated mouse J774.A1 cells at 50 to 200 nM pretreated for 1 hr followed by nigericin treatment for 1 hr by Co-IP assay; assay type: cell-based; conditions: dose 50-200 nM, time 2.0 hrs
Procedure, shortened: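 Primed/treated J774A.1 cells (LPS 1 μg mL−1 5 h, compound, nigericin 10 μM 1 h) lysed on ice 30 min. Precleared with Protein A/G agarose overnight at 4 °C, then primary antibody (IgG control) overnight at 4 °C. Protein A/G added 6 h, beads washed five times with D-PBS, boiled in SDS buffer and western blotted.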

[11] = target: T1, Interferon-inducible protein AIM2 (Mus musculus) (UniProt Q91VJ1); assay: Inhibition of AIM2 inflammasome activation in mouse BMDM cells assessed as reduction in LPS-stimulated IL-1beta level at 50 to 200 nM pretreated for 1 hr followed by poly(dA/dT) treatment for 4 hrs by ELISA; assay type: cell-based; conditions: dose 50-200 nM, time 5.0 hrs
T1 sequence (whole entry): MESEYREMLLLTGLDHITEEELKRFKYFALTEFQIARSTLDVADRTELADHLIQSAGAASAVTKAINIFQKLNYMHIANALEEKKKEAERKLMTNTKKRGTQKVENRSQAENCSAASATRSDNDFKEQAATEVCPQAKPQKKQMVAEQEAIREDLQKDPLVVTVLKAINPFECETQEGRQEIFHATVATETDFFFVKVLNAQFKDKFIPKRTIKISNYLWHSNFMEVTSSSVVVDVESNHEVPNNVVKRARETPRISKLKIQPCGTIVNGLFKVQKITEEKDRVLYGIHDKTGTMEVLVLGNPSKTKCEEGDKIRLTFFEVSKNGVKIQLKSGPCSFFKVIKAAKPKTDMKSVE
Procedure, shortened: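 BMDMs (RPMI 1640, 10% FBS, Glutamax, 20 ng mL−1 M-CSF) primed with 0.5 μg mL−1 LPS for 3 h, then compound for 1 h. Stimulated 4 h with FLA-ST Ultrapure 2.5 μg mL−1 (NLRC4) or poly(dA/dT) 0.25 μg mL−1 (AIM2). IL-1β measured by ELISA.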

Intestine [12] = assay: Anti-colitis activity against DSS-induced ulcerative colitis mouse model assessed as decrease in caspase-1 level in intestinal tissue at 0.2 to 0.6 mg/kg, ip treated every 72 hrs for 9 days by Western blot analysis; assay type: functional, organism-based; conditions: dose 0.2-0.6 mg/kg, time 9.0 day; procedure, shortened: as §3

Sequence of NACHT, LRR and PYD domains-containing protein 3 (Mus musculus) (Q8R4B8 whole entry, the tested form may be a part): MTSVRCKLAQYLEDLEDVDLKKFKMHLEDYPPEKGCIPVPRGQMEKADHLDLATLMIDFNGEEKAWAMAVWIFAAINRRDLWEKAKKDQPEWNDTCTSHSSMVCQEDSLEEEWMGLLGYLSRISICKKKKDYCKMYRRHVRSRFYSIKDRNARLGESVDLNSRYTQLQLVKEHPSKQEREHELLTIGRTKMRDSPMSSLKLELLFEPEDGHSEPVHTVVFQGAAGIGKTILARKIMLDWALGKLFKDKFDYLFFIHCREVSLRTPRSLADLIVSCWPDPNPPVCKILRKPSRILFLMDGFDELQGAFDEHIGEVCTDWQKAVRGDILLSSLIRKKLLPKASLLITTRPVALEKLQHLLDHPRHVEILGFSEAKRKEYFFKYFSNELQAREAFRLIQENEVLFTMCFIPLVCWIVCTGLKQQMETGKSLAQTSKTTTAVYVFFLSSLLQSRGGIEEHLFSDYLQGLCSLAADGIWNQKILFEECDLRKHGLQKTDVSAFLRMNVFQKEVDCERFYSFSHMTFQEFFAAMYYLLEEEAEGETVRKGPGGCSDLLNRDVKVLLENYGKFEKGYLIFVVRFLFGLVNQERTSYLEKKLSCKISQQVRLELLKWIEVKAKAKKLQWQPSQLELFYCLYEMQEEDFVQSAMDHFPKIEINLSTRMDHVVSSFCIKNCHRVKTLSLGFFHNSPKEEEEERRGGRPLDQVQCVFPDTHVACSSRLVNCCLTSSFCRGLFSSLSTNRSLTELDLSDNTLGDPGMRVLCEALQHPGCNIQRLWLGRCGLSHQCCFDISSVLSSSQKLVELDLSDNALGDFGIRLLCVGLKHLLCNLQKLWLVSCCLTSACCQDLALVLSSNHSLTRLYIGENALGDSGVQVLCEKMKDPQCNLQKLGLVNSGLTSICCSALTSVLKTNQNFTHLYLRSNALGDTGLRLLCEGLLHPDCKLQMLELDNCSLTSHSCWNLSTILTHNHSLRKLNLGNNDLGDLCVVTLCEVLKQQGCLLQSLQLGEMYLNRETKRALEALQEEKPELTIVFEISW
Sequence of NACHT, LRR and PYD domains-containing protein 3 (Q8R4B8 whole entry, the tested form may be a part): as above
Sequence of Nlrp3/Pycard (Mus musculus) (Q8R4B8 whole entry, looked up): as the sequence (Q8R4B8 whole entry, the tested form may be a part) above
Sequence of Nlrp3/Pycard (Mus musculus) (Q9EPB4 whole entry, looked up): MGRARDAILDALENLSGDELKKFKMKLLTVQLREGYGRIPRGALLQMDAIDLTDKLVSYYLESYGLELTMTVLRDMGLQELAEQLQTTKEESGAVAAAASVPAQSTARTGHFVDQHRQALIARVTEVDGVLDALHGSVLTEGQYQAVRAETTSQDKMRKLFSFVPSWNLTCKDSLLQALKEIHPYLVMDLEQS

SMILES: Cc1cc(/C=C/C(=O)c2ccc(C(=O)N[C@@H](Cc3ccccc3)C(=O)N[C@@H](CC(C)C)B(O)O)cc2)cc(C)c1O
- Activity (Colon [1]): Active
- inhibition [2]: Active
- Activity (Colon [3]): inactive
- inhibition (J774.A1): inactive
- IC50 [4]: 130 nM
- inhibition [5]: Active
- Activity (Intestine [6]): inactive
- inhibition [7]: Active
- Activity (Colon [8]): inactive
- Activity (Colon [9]): Active
- inhibition [10]: Active
- inhibition [11]: Active
- Activity (Intestine [12]): Active

From ChEMBL document CHEMBL5357044, “Discovery of a dual-acting inhibitor of interleukin-1β and STATs for the treatment of inflammatory bowel disease” (RSC Med Chem, 2024)
